ChEMBL document CHEMBL1157725 (Bioorg Med Chem, 2010)
Activity calls are given as the source filed them. The calls are words filed in the database; no cut-off is given here.

Tests used:
[1] = tested on: SK-MEL-2; assay: Growth inhibition of human SK-MEL-2 cells after 48 hrs by SRB assay; assay type: functional; settings: SK-MEL-2, 48 h
Method in brief: (§1)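 NCI human tumor cell line panel. Cells exposed for 48 h to five concentrations in a 10-fold serial dilution. Growth inhibition read as total cell protein by sulforhodamine B staining. GI50 calculated from log dose–response curves.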

[2] = tested on: SK-MEL-5; assay: Growth inhibition of human SK-MEL-5 cells after 48 hrs by SRB assay; assay type: functional; settings: SK-MEL-5, 48 h; method in brief: as §1
[3] = tested on: UACC-257; assay: Growth inhibition of human UACC257 cells after 48 hrs by SRB assay; assay type: functional; settings: UACC-257, 48 h; method in brief: as §1
[4] = tested on: UACC-62; assay: Growth inhibition of human UACC62 cells after 48 hrs by SRB assay; assay type: functional; settings: UACC-62, 48 h; method in brief: as §1
[5] = tested on: IGROV-1; assay: Growth inhibition of human IGROV1 cells after 48 hrs by SRB assay; assay type: functional; settings: IGROV-1, 48 h
Method in brief: (§2)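 This is the NCI cell-line panel. Cells are exposed for 48 h to five concentrations in 10-fold serial dilution. Growth is read by the SRB protein assay, and GI₅₀ is calculated from log dose–response curves.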

[6] = tested on: OVCAR-3; assay: Growth inhibition of human OVCAR-3 cells after 48 hrs by SRB assay; assay type: functional; settings: OVCAR-3, 48 h; method in brief: as §2
[7] = tested on: OVCAR-4; assay: Growth inhibition of human OVCAR4 cells after 48 hrs by SRB assay; assay type: functional; settings: OVCAR-4, 48 h; method in brief: as §2
[8] = tested on: OVCAR-5; assay: Growth inhibition of human OVCAR5 cells after 48 hrs by SRB assay; assay type: functional; settings: OVCAR-5, 48 h; method in brief: as §2
[9] = tested on: OVCAR-8; assay: Growth inhibition of human OVCAR8 cells after 48 hrs by SRB assay; assay type: functional; settings: OVCAR-8, 48 h; method in brief: as §2
[10] = tested on: SK-OV-3; assay: Growth inhibition of human SKOV3 cells after 48 hrs by SRB assay; assay type: functional; settings: SK-OV-3, 48 h; method in brief: as §1
[11] = tested on: 786-0; assay: Growth inhibition of human 786-0 cells after 48 hrs by SRB assay; assay type: functional; settings: 786-0, 48 h; method in brief: as §2
[12] = tested on: A498; assay: Growth inhibition of human A498 cells after 48 hrs by SRB assay; assay type: functional; settings: A498, 48 h; method in brief: as §2
[13] = tested on: ACHN; assay: Growth inhibition of human ACHN cells after 48 hrs by SRB assay; assay type: functional; method in brief: as §2
[14] = tested on: CAKI-1; assay: Growth inhibition of human Caki1 cells after 48 hrs by SRB assay; assay type: functional; settings: CAKI-1, 48 h; method in brief: as §2
[15] = tested on: RXF 393; assay: Growth inhibition of human RXF393 cells after 48 hrs by SRB assay; assay type: functional; settings: RXF 393, 48 h; method in brief: as §2
[16] = tested on: SN12C; assay: Growth inhibition of human SN12C cells after 48 hrs by SRB assay; assay type: functional; method in brief: as §1
[17] = tested on: TK-10; assay: Growth inhibition of human TK10 cells after 48 hrs by SRB assay; assay type: functional; settings: TK-10, 48 h; method in brief: as §1
[18] = tested on: UO-31; assay: Growth inhibition of human UO31 cells after 48 hrs by SRB assay; assay type: functional; settings: UO-31, 48 h; method in brief: as §1
[19] = tested on: PC-3; assay: Growth inhibition of human PC3 cells after 48 hrs by SRB assay; assay type: functional; settings: PC-3, 48 h; method in brief: as §2
[20] = tested on: DU-145; assay: Growth inhibition of human DU145 cells after 48 hrs by SRB assay; assay type: functional; settings: DU-145, 48 h; method in brief: as §2
[21] = tested on: MCF7; assay: Growth inhibition of human MCF7 cells after 48 hrs by SRB assay; assay type: functional; settings: MCF7, 48 h; method in brief: as §2
[22] = tested on: NCI/ADR-RES; assay: Growth inhibition of human NCI/ADR-RES cells after 48 hrs by SRB assay; assay type: functional; method in brief: as §2
[23] = tested on: MDA-MB-231; assay: Growth inhibition of human MDA-MB-231 cells after 48 hrs by SRB assay; assay type: functional; settings: MDA-MB-231, 48 h; method in brief: as §2
[24] = Growth inhibition of human Hs 578T cells after 48 hrs by SRB assay; assay type: functional; method in brief: as §2
[25] = tested on: MDA-MB-435; assay: Growth inhibition of human MDA-MB-435 cells after 48 hrs by SRB assay; assay type: functional; settings: MDA-MB-435, 48 h; method in brief: as §2
[26] = tested on: BT-549; assay: Growth inhibition of human BT549 cells after 48 hrs by SRB assay; assay type: functional; settings: BT-549, 48 h; method in brief: as §2
[27] = tested on: MCF7; assay: Cell cycle arrest in human MCF7 cells by accumulation at G2/M phase at 0.1 uM after 48 hrs by flow cytometry (Rvb=5.9%); assay type: functional
[28] = tested on: MCF7; assay: Cell cycle arrest in human MCF7 cells by accumulation at G2/M phase at 1 uM after 48 hrs by flow cytometry (Rvb=5.9%); assay type: functional
[29] = tested on: MCF7; assay: Cell cycle arrest in human MCF7 cells by accumulation at G2/M phase at 5 uM after 48 hrs by flow cytometry (Rvb=5.9%); assay type: functional
[30] = tested on: MCF7; assay: Cell cycle arrest in human MCF7 cells by accumulation at G2/M phase at 10 uM after 48 hrs by flow cytometry (Rvb=5.9%); assay type: functional
[31] = tested on: HUVEC; assay: Antiangiogenic activity in HUVEC cells assessed inhibition of tube formation at 1 uM after 16 hrs by tube formation assay; assay type: functional, cell-based; settings: Homo sapiens
Method in brief: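 HUVEC cells (1 × 10⁵) are seeded onto a Matrigel surface and tube formation is scored after treatment.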

[32] = tested on: Aorta; assay: Antiangiogenic activity in rat aortic rings assessed inhibition of sprouts formation at 5 uM after 6 days by aortic ring assay; assay type: functional, tissue-based
[33] = Displacement of [3H]colchicine from tubulin at 5 uM by DEAE-cellulose filter method

Structure (SMILES): COc1ccc(/C=C/C(=O)c2cc(OC)c(OC)c(OC)c2)cc1B(O)O
- GI50 [1]: 3330 nM
- GI50 [2]: 310 nM
- GI50 [3]: 4410 nM
- GI50 [4]: 34 nM
- GI50 [5]: 88 nM
- GI50 [6]: 2080 nM
- GI50 [7]: 2060 nM
- GI50 [8]: 1810 nM
- GI50 [9]: 300 nM
- GI50 [10]: < 10 nM
- GI50 [11]: 390 nM
- GI50 [12]: 4760 nM
- GI50 [13]: 520 nM
- GI50 [14]: 6390 nM
- GI50 [15]: 390 nM
- GI50 [16]: 460 nM
- GI50 [17]: 20900 nM
- GI50 [18]: 320 nM
- GI50 [19]: 250 nM
- GI50 [20]: 50 nM
- GI50 [21]: 34 nM
- GI50 [22]: 50 nM
- GI50 [23]: 110 nM
- GI50 [24]: 46 nM
- GI50 [25]: 1950 nM
- GI50 [26]: 21 nM
- Activity [27]: 6.4%
- Activity [28]: 7.1%
- Activity [29]: 7.4%
- Activity [30]: 14%
- inhibition [31]: Active
- inhibition [32]: Active
- inhibition [33]: 4.4%
